Measured values gathered from unrelated publications.
Each line is one published result; the experiments were not run side by side.
Target: Tyrosine-protein kinase Tec (TEC, Homo sapiens, UniProt P42680)
Residues used in one study (P42680 1-631): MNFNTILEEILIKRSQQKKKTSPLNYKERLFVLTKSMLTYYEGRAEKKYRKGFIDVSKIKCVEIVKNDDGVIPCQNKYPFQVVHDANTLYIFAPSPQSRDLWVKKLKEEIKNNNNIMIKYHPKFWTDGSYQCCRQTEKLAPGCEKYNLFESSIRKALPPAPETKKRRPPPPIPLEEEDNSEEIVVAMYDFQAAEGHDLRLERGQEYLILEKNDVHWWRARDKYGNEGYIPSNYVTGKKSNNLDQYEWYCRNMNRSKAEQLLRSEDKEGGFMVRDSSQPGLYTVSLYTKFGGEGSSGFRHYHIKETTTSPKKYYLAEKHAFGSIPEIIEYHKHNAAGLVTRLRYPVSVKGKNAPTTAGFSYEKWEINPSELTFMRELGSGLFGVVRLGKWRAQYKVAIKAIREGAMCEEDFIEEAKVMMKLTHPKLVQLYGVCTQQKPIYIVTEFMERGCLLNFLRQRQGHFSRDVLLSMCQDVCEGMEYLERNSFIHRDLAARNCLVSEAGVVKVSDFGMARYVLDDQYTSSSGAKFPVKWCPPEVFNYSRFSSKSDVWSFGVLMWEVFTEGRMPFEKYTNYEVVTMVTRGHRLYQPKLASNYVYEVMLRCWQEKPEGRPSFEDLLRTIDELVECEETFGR

`CSc1cccnc1N1CCN(Cc2nc3ccccc3[nH]2)CC1` gave a remaining binding of 90% (binding, competition with immobilised ligand; 1 µM).
The remaining binding of `CN(c1nccc(-c2cnn3ncccc23)n1)C1CC1` is reported as 100% (binding; 1 µM).
The remaining binding of `CCC(=O)N[C@H]1CC[C@@H](C(=O)N(C)c2ccc(-c3nc4ccccc4o3)cc2)C1` is reported as 100% (cell-free assay, competition with immobilised ligand; 1 µM).
For `COc1ncc2cc3ccccc3nc2c1C#N`, the remaining binding was 100% (binding, competition with immobilised ligand; 5 µM).
For `CN(C(=O)c1ccccc1)c1cc(N(C)c2ccc3c(c2)CCc2ccc(C(=O)NCCN4CCOCC4)cc2C3=O)ccc1F`, the remaining binding was 100% (cell-free assay, competition with immobilised ligand; 1 µM).
`Nc1ncc2c(n1)-c1c([nH]c3ccc(C#CC4CC4)cc13)CCCC2` has a remaining binding of 100% (binding, competition with immobilised ligand; 1 µM).
`O=C(NCCCN1CCOCC1)c1ccc(Nc2nccc(-c3cc4ccccc4s3)n2)cc1` gave a remaining binding of 100% (binding, competition with immobilised ligand; 1 µM).
`CN(C)c1nccc(-c2cnc3ncccn23)n1` gave a remaining binding of 100% (binding; 1 µM).
The remaining binding of `COc1cnc(Nc2cccc(S(N)(=O)=O)c2)nc1N1CCN(c2ccccc2)CC1` is reported as 85% (binding, competition with immobilised ligand; 1 µM).
With `CN(CCCC(F)(F)F)c1nccc(-c2cnn3ncccc23)n1` the remaining binding was 97% (binding; 1 µM).
`O=C(O)[C@H]1[C@H](Cn2nnc3ccccc3c2=O)CC[C@@H]1C(=O)c1ccc(OCCC2CCOCC2)cc1` has a remaining binding of 100% (binding, competition with immobilised ligand; 1 µM).
`CN(C)c1ncc(F)c(-c2cnn3ncccc23)n1` gave a remaining binding of 100% (binding; 1 µM).
For `CCCCN(CCCC)C(=O)CN1C[C@@H](c2cc(OC)c3c(c2)OCO3)[C@H](C(=O)O)[C@H]1CC(C)(C)CCC`, the remaining binding was 100% (cell-free assay, competition with immobilised ligand; 1 µM).
For `C[C@@H]1CCN(c2nccc(-c3cnn4ncccc34)n2)C1`, the remaining binding was 90% (binding; 1 µM).
The remaining binding of `O=C(c1ccc(Nc2ncc(Cl)c(-c3cc4ccccc4s3)n2)cc1)N1CCC(N2CCCC2)CC1` is reported as 99% (binding, competition with immobilised ligand; 1 µM).
For `N[C@H]1CCN(c2nccc(-c3cnn4ncccc34)n2)C1`, the remaining binding was 100% (binding; 1 µM).
The remaining binding of `Cc1cnc(Nc2ccc(C(=O)N3CCC(N4CCCC4)CC3)cc2)nc1-c1cc2ccccc2s1` is reported as 100% (binding, competition with immobilised ligand; 1 µM).
`CCN1CCN(Cc2ccc(C(=O)Nc3ccc(C)c(Oc4ccc5c(c4)CC(=O)N5)c3)cc2C(F)(F)F)CC1` has a remaining binding of 98% (binding, competition with immobilised ligand; 1 µM).
`COc1ccc2c(O[C@@H]3C[C@H]4C(=O)N[C@]5(C(=O)O)CC5/C=C\CCCCC[C@H](NC(=O)OC5CCCC5)C(=O)N4C3)cc(-c3csc(NC(=O)C(C)C)n3)nc2c1C` (stereo partly drawn) gave a remaining binding of 100% (cell-free assay, competition with immobilised ligand; 1 µM).
`O=C(NCC1CCOCC1)c1n[nH]cc1NC(=O)c1c(F)cccc1F` gave a remaining binding of 100% (binding, competition with immobilised ligand; 1 µM).
The remaining binding of `C[C@@H](c1ccc(-n2cnc3c(N)ncnc32)cc1)N1CCc2nn(C)c(Cc3ccccc3)c2C1=O` is reported as 63% (binding, competition with immobilised ligand; 0.1 µM).
